Assay [1] concerns HepG2. Kind of assay: Antiproliferative activity against human HepG2 cells at 10 uM after 24 hrs by CCK-8 assay relative to control. The assay is classed as functional. The procedure, abridged: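 HepG-2 grown in DMEM with 10% FBS and penicillin/streptomycin (37 °C, 5% CO2). Seeded 2 × 10^5 cells/well for 24 h, then given a single 10 μM dose or 1% DMSO vehicle for 24 h. CCK-8 reagent for 1 h, A450 read, and percent inhibition calculated against untreated control cells.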

The nature of assay [2]: Antiproliferative activity against human QSG7701 cells after 24 hrs by CCK-8 assay. It counts as cell-based. Particulars: QSG7701, 24 h. The procedure, abridged:
(§1)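 Cells in 10% FBS medium with penicillin/streptomycin at 37 °C, 5% CO2; HepG-2 in DMEM, QGY-7703, SMMC-7721 and QSG-7701 in RPMI 1640. Seeded 2 × 10^5 cells/well, grown 24 h, then exposed to five concentrations of compound or 1% DMSO vehicle for 24 h. CCK-8 added for 1 h, absorbance read at 450 nm; IC50 derived from the 5-dose data.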

For assay [3], the system named is HepG2. The assay can be described thus: Antiproliferative activity against human HepG2 cells after 24 hrs by CCK-8 assay. It counts as functional, cell-based. Particulars: HepG2, 24 h. The procedure, abridged: as §1
A general note: Formazan colour is commonly taken as a measure of viable cells.

The next assay concerns SMMC-7721. Kind of assay: Antiproliferative activity against human SMMC7721 cells after 24 hrs by CCK-8 assay. Particulars: SMMC-7721, 24 h. It counts as functional, cell-based. Summed up:
as §1

The subject of a further assay is QGY-7703. Kind of assay: Antiproliferative activity against human QGY7703 cells after 24 hrs by CCK-8 assay. The assay is classed as functional, cell-based. Particulars: QGY-7703, 24 h. The procedure, abridged: as §1

In the assay on HepG2 [1], `C=C1C(=O)O[C@@H]2C3=C(C)[C@@H](OC(=O)/C=C/c4ccc(OCC)cc4)CC3[C@](C)(OC(C)=O)CC[C@@H]12` (stereo partly drawn) had an Activity of 49.75%.
The IC50 is the concentration that inhibits the measured activity by half. The low end stands for greater potency in that assay, the high end for weaker potency in that assay. Regarding `C=C1C(=O)O[C@@H]2C3=C(C)[C@@H](OC(=O)c4ccccc4)CC3[C@](C)(OC(C)=O)CC[C@@H]12` (stereo partly drawn), the IC50 in assay [2] is more than 100 µM; in the assay on HepG2 [3], 7.99 µM; in the assay with SMMC-7721 it was 5.99 µM; in the assay with QGY-7703 it was 13 µM. Further, the Activity in the assay with HepG2 [1] was found to be 68.47%.
On to `C=C1C(=O)O[C@@H]2C3=C(C)[C@@H](OC(=O)/C=C/c4ccc(C#N)cc4)CC3[C@](C)(OC(C)=O)CC[C@@H]12` (stereo partly drawn), for which the Activity with HepG2 [1] worked out at 48.53%.
Consider `C=C1C(=O)O[C@@H]2C3=C(C)[C@@H](OC(=O)c4ccc(C(C)(C)C)cc4)CC3[C@](C)(OC(C)=O)CC[C@@H]12` (stereo partly drawn), for which the IC50 stood at 48.5 µM in assay [2], 11.1 µM with HepG2 [3], 9.37 µM with SMMC-7721 and 5.13 µM in the assay on QGY-7703. Further, the Activity in the assay on HepG2 [1] was found to be 64.41%.
Take `C=C1C(=O)O[C@@H]2C3=C(C)[C@@H](OC(=O)c4ccc(I)cc4)CC3[C@](C)(OC(C)=O)CC[C@@H]12` (stereo partly drawn): the IC50 in assay [2] was 36.5 µM; with HepG2 [3], 7.57 µM; in the assay with SMMC-7721, 4.18 µM; with QGY-7703 it was 9 µM. In the assay with HepG2 [1], this molecule came in with an Activity of 63.11%.
For `C=C1C(=O)O[C@@H]2C3=C(C)[C@@H](OC(=O)/C=C/c4ccc(Br)cc4)CC3[C@](C)(OC(C)=O)CC[C@@H]12` (stereo partly drawn), in that order: 91.3 µM, 11.7 µM, 6.09 µM, 8.91 µM and 61.39%.
Molecule `C=C1C(=O)O[C@@H]2C3=C(C)[C@@H](OC(=O)c4ccc(CC)cc4)CC3[C@](C)(OC(C)=O)CC[C@@H]12` (stereo partly drawn) registered an Activity with HepG2 [1] of 42.33%.
Regarding `C=C1C(=O)O[C@@H]2C3=C(C)[C@@H](OC(=O)c4ccc(C#N)cc4)CC3[C@](C)(OC(C)=O)CC[C@@H]12` (stereo partly drawn), the IC50 in assay [2] is more than 100 µM; with HepG2 [3] it was 9.14 µM; in the assay on SMMC-7721 it was 6.7 µM; in the assay on QGY-7703, 22.8 µM. For the same molecule, the Activity in the assay with HepG2 [1] was determined as 62.58%.
As for `C=C1C(=O)O[C@@H]2C3=C(C)[C@@H](OC(=O)c4ccc(C(F)(F)F)cc4)CC3[C@](C)(OC(C)=O)CC[C@@H]12` (stereo partly drawn), the IC50 turned out to be 41.1 µM in assay [2], 5.63 µM in the assay with HepG2 [3], 5.49 µM in the assay on SMMC-7721 and 5.64 µM with QGY-7703. The Activity in the assay with HepG2 [1] worked out at 72.42%.
Take `C=C1C(=O)O[C@@H]2C3=C(C)[C@@H](O)CC3[C@](C)(OC(C)=O)CC[C@@H]12` (stereo partly drawn): the Activity in the assay with HepG2 [1] is listed as 32.02%.
Consider `C=C1C(=O)O[C@@H]2C3=C(C)[C@@H](OC(=O)c4ccc(OC(F)(F)F)cc4)CC3[C@](C)(OC(C)=O)CC[C@@H]12` (stereo partly drawn), for which the IC50 amounted to 36.8 µM in assay [2], 7.54 µM in the assay on HepG2 [3], 6.1 µM with SMMC-7721 and 11.3 µM with QGY-7703. The molecule also had an Activity in the assay with HepG2 [1] of 69.25%.
For the molecule `C=C1C(=O)O[C@@H]2C3=C(C)[C@@H](OC(=O)c4ccc(Br)cc4)CC3[C@](C)(OC(C)=O)CC[C@@H]12` (stereo partly drawn), the IC50 in assay [2] was determined as 51.9 µM; with HepG2 [3], 7.41 µM; with SMMC-7721, 6.54 µM; with QGY-7703, 13.7 µM. The Activity in the assay with HepG2 [1] was 71.06%.
Consider `C=C1C(=O)O[C@@H]2C3=C(C)[C@@H](OC(=O)c4ccc(CCCCC)cc4)CC3[C@](C)(OC(C)=O)CC[C@@H]12` (stereo partly drawn), for which the concentration for half-maximal inhibition (IC50) in assay [2] was 38.5 µM; in the assay on HepG2 [3], 10.8 µM; in the assay with SMMC-7721 it was 18.7 µM; in the assay on QGY-7703, 7.19 µM. Moreover, the Activity with HepG2 [1] was 58.08%.
For `C=C1C(=O)O[C@@H]2C3=C(C)[C@@H](OC(=O)/C=C/c4ccc(C(F)(F)F)cc4)CC3[C@](C)(OC(C)=O)CC[C@@H]12` (stereo partly drawn), in that order: 43.3 µM, 6.79 µM, 6.12 µM, 12.7 µM and 71.14%.
For the molecule `C=C1C(=O)O[C@@H]2C3=C(C)[C@@H](OC(=O)/C=C/c4ccc(F)cc4)CC3[C@](C)(OC(C)=O)CC[C@@H]12` (stereo partly drawn), the concentration for half-maximal inhibition (IC50) is more than 100 µM in assay [2], 9.98 µM with HepG2 [3], 5.8 µM with SMMC-7721 and 12.2 µM in the assay with QGY-7703. The molecule also showed an Activity with HepG2 [1] of 67.53%.
`C=C1C(=O)O[C@@H]2C3=C(C)[C@@H](OC(=O)c4ccc(C(C)C)cc4)CC3[C@](C)(OC(C)=O)CC[C@@H]12` (stereo partly drawn): the Activity with HepG2 [1] is listed as 37.86%.
On to `C=C1C(=O)O[C@@H]2C3=C(C)[C@@H](OC(=O)/C=C/c4ccc(OCCC)cc4)CC3[C@](C)(OC(C)=O)CC[C@@H]12` (stereo partly drawn), for which the Activity with HepG2 [1] is on record as 47.78%.
On to `C=C1C(=O)O[C@@H]2C3=C(C)[C@@H](OC(=O)c4ccc(F)cc4)CC3[C@](C)(OC(C)=O)CC[C@@H]12` (stereo partly drawn), for which the IC50 was found to be 39 µM in assay [2], 6.2 µM in the assay with HepG2 [3], 4.97 µM with SMMC-7721 and 6.78 µM in the assay on QGY-7703. The Activity in the assay on HepG2 [1] is recorded as 78.61%.
Consider `C=C1C(=O)O[C@@H]2C3=C(C)[C@@H](OC(=O)c4ccc(CCCC)cc4)CC3[C@](C)(OC(C)=O)CC[C@@H]12` (stereo partly drawn), for which the IC50 in assay [2] amounted to 45.1 µM; in the assay with HepG2 [3], 10.3 µM; in the assay with SMMC-7721 it was 7.46 µM; with QGY-7703, 7.2 µM. For the same molecule, in the assay with HepG2 [1], the Activity is 67.53%.
In the assay with HepG2 [1], `C=C1C(=O)O[C@@H]2C3=C(C)[C@@H](OC(=O)/C=C/c4ccc(SC)cc4)CC3[C@](C)(OC(C)=O)CC[C@@H]12` (stereo partly drawn) showed an Activity of 36.24%.
With `C=C1C(=O)O[C@@H]2C3=C(C)[C@@H](OC(=O)c4ccc(CCC)cc4)CC3[C@](C)(OC(C)=O)CC[C@@H]12` (stereo partly drawn), the 50% inhibitory concentration (IC50) stood at 34.3 µM in assay [2], 10.1 µM with HepG2 [3], 6.52 µM with SMMC-7721 and 8.33 µM with QGY-7703. Further, the Activity in the assay with HepG2 [1] is recorded as 62.47%.
Take `C=C1C(=O)O[C@@H]2C3=C(C)[C@@H](OC(=O)c4ccc(C)cc4)CC3[C@](C)(OC(C)=O)CC[C@@H]12` (stereo partly drawn): the IC50 in assay [2] was more than 100 µM; in the assay on HepG2 [3], 8.52 µM; with SMMC-7721 it was 6.49 µM; in the assay with QGY-7703 it was 12.2 µM. In the assay with HepG2 [1], this molecule registered an Activity of 58.47%.
Regarding `C=C1C(=O)O[C@@H]2C3=C(C)[C@@H](OC(=O)/C=C/c4ccc(C)cc4)CC3[C@](C)(OC(C)=O)CC[C@@H]12` (stereo partly drawn), the IC50 is more than 100 µM in assay [2], 8.67 µM with HepG2 [3], 5.06 µM with SMMC-7721 and 10.6 µM with QGY-7703. This molecule gave an Activity in the assay with HepG2 [1] of 72.03%.
For the molecule `C=C1C(=O)O[C@@H]2C3=C(C)[C@@H](OC(=O)c4ccc(OC)cc4)CC3[C@](C)(OC(C)=O)CC[C@@H]12` (stereo partly drawn), the IC50 was more than 100 µM in assay [2], 12.2 µM in the assay with HepG2 [3], 8.93 µM in the assay on SMMC-7721 and 22.3 µM in the assay with QGY-7703. The molecule also registered an Activity in the assay with HepG2 [1] of 53.03%.
For `C=C1C(=O)O[C@@H]2C3=C(C)[C@@H](OC(=O)/C=C/c4ccccc4)CC3[C@](C)(OC(C)=O)CC[C@@H]12` (stereo partly drawn), the IC50 in assay [2] is more than 100 µM; in the assay with HepG2 [3], 16.2 µM; in the assay with SMMC-7721, 6.43 µM; with QGY-7703, 18.8 µM. The same molecule yielded an Activity with HepG2 [1] of 56.11%.
For `C=C1C(=O)O[C@@H]2C3=C(C)[C@@H](OC(=O)/C=C/c4ccc([N+](=O)[O-])cc4)CC3[C@](C)(OC(C)=O)CC[C@@H]12` (stereo partly drawn), the Activity in the assay with HepG2 [1] amounted to 42.67%.

These data come from ChEMBL document CHEMBL4196055, “Synthesis and biological evaluation of α-santonin derivatives as anti-hepatoma agents” (Eur J Med Chem, 2018).
